# Results reported in ChEMBL document CHEMBL5724801, “EUbOPEN Chemogenomics Library - Multiplex” (2024).
# Where “and” joins values, the source holds several entries; their conditions need not be identical. Equal entries are not always repeated.
# System: U2OS
# Assay: Multiplex assay against U2OS
# Type: toxicity, cell-based
# Settings: human
# Method in brief: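 Live cells carried four stains from seeding: Hoechst33342, BioTracker Green Microtubule Cytoskeleton Dye, MitoTracker Red and Annexin V Alexa Fluor 680. They were imaged on a CQ1 microscope at 37°C and 5% CO2 after compound addition. Using CellPathfinder machine-learning gating, cells were split into Hoechst high-intensity objects or normal cells, normal cells into healthy, pyknosed or fragmented nuclei, and pyknosed cells into mitotic or apoptotic; tubulin, mitochondrial-mass and membrane-permeability phenotypes are per cents of healthy-nucleus cells.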
# [1] = 12 h, 1 µM, compound concentration 1 uM
# [2] = 12 h, 10 µM, compound concentration 10 uM
# [3] = 24 h, 1 µM, compound concentration 1 uM
# [4] = 24 h, 10 µM, compound concentration 10 uM
# [5] = 48 h, 1 µM, compound concentration 1 uM
# [6] = 48 h, 10 µM, compound concentration 10 uM
compound,measurement,setting,value
S=C(NCCCc1c[nH]cn1)NCCCN(Cc1ccc(Cl)c(Cl)c1)c1ccc(Br)cn1,Population Apoptotic (%),[1],75% and 80%
same,Population Fragmented Nuclei (%),[1],27% and 20%
same,Population Healthy Nuclei (%),[1],63% and 68%
same,Population Hoechst High Intensity Objects (%),[1],2% and 3%
same,Population Membrane Permeable-Phenotype (%),[1],13% and 6%
same,Population Mitochondria Different-Phenotype (%),[1],2% and 9%
same,Population Mitotic Cells (%),[1],25% and 20%
same,Population Normal (%),[1],97% and 96%
same,Population Pyknosed Nuclei (%),[1],9% and 11%
same,Population Tubulin-Different-Phenotype (%),[1],6% and 1%
same,Total Cell Count,[1],228 and 93
same,Population Apoptotic (%),[2],66% and 58%
same,Population Fragmented Nuclei (%),[2],27% and 24%
same,Population Healthy Nuclei (%),[2],46%
same,Population Hoechst High Intensity Objects (%),[2],6% and 0%
same,Population Membrane Permeable-Phenotype (%),[2],86% and 84%
same,Population Mitochondria Different-Phenotype (%),[2],26% and 60%
same,Population Mitotic Cells (%),[2],33% and 41%
same,Population Normal (%),[2],93% and 100%
same,Population Pyknosed Nuclei (%),[2],26% and 29%
same,Population Tubulin-Different-Phenotype (%),[2],83% and 89%
same,Total Cell Count,[2],220 and 82
same,Population Apoptotic (%),[3],81% and 100%
same,Population Fragmented Nuclei (%),[3],22% and 30%
same,Population Healthy Nuclei (%),[3],69% and 65%
same,Population Hoechst High Intensity Objects (%),[3],3% and 1%
same,Population Membrane Permeable-Phenotype (%),[3],11% and 7%
same,Population Mitochondria Different-Phenotype (%),[3],3% and 5%
same,Population Mitotic Cells (%),[3],18% and 0%
same,Population Normal (%),[3],96% and 98%
same,Population Pyknosed Nuclei (%),[3],8% and 4%
same,Population Tubulin-Different-Phenotype (%),[3],9% and 3%
same,Total Cell Count,[3],285 and 125
same,Population Apoptotic (%),[4],62% and 60%
same,Population Fragmented Nuclei (%),[4],33% and 29%
same,Population Healthy Nuclei (%),[4],38% and 40%
same,Population Hoechst High Intensity Objects (%),[4],5% and 2%
same,Population Membrane Permeable-Phenotype (%),[4],59% and 77%
same,Population Mitochondria Different-Phenotype (%),[4],17% and 32%
same,Population Mitotic Cells (%),[4],37% and 39%
same,Population Normal (%),[4],94% and 97%
same,Population Pyknosed Nuclei (%),[4],28% and 29%
same,Population Tubulin-Different-Phenotype (%),[4],54% and 64%
same,Total Cell Count,[4],227 and 79
same,Population Apoptotic (%),[5],83% and 87%
same,Population Fragmented Nuclei (%),[5],17% and 28%
same,Population Healthy Nuclei (%),[5],74% and 60%
same,Population Hoechst High Intensity Objects (%),[5],1% and 0%
same,Population Membrane Permeable-Phenotype (%),[5],5%
same,Population Mitochondria Different-Phenotype (%),[5],3%
same,Population Mitotic Cells (%),[5],16% and 12%
same,Population Normal (%),[5],98% and 99%
same,Population Pyknosed Nuclei (%),[5],7% and 11%
same,Population Tubulin-Different-Phenotype (%),[5],2% and 3%
same,Total Cell Count,[5],409 and 211
same,Population Apoptotic (%),[6],70% and 73%
same,Population Fragmented Nuclei (%),[6],43% and 50%
same,Population Healthy Nuclei (%),[6],8% and 15%
same,Population Hoechst High Intensity Objects (%),[6],21% and 15%
same,Population Membrane Permeable-Phenotype (%),[6],46% and 57%
same,Population Mitochondria Different-Phenotype (%),[6],20% and 42%
same,Population Mitotic Cells (%),[6],29% and 26%
same,Population Normal (%),[6],78% and 84%
same,Population Pyknosed Nuclei (%),[6],47% and 33%
same,Population Tubulin-Different-Phenotype (%),[6],26% and 57%
same,Total Cell Count,[6],230 and 105
CCCCC(=O)N(Cc1ccc(-c2ccccc2-c2nnn[nH]2)cc1)[C@H](C(=O)O)C(C)C,Population Apoptotic (%),[1],85% and 100%
same,Population Fragmented Nuclei (%),[1],28% and 15%
same,Population Healthy Nuclei (%),[1],63% and 79%
same,Population Hoechst High Intensity Objects (%),[1],1% and 3%
same,Population Membrane Permeable-Phenotype (%),[1],8% and 9%
same,Population Mitochondria Different-Phenotype (%),[1],3% and 5%
same,Population Mitotic Cells (%),[1],14% and 0%
same,Population Normal (%),[1],98% and 96%
same,Population Pyknosed Nuclei (%),[1],8% and 4%
same,Population Tubulin-Different-Phenotype (%),[1],4% and 2%
same,Total Cell Count,[1],259 and 130
same,Population Apoptotic (%),[2],75%
same,Population Fragmented Nuclei (%),[2],35% and 24%
same,Population Healthy Nuclei (%),[2],55% and 71%
same,Population Hoechst High Intensity Objects (%),[2],1% and 0%
same,Population Membrane Permeable-Phenotype (%),[2],3% and 1%
same,Population Mitochondria Different-Phenotype (%),[2],2%
same,Population Mitotic Cells (%),[2],25%
same,Population Normal (%),[2],98% and 99%
same,Population Pyknosed Nuclei (%),[2],9% and 3%
same,Population Tubulin-Different-Phenotype (%),[2],2% and 0%
same,Total Cell Count,[2],218 and 108
same,Population Apoptotic (%),[3],86% and 83%
same,Population Fragmented Nuclei (%),[3],23% and 10%
same,Population Healthy Nuclei (%),[3],68% and 77%
same,Population Hoechst High Intensity Objects (%),[3],2% and 6%
same,Population Membrane Permeable-Phenotype (%),[3],5% and 9%
same,Population Mitochondria Different-Phenotype (%),[3],3% and 6%
same,Population Mitotic Cells (%),[3],13% and 16%
same,Population Normal (%),[3],97% and 93%
same,Population Pyknosed Nuclei (%),[3],7% and 12%
same,Population Tubulin-Different-Phenotype (%),[3],2% and 7%
same,Total Cell Count,[3],289 and 158
same,Population Apoptotic (%),[4],82% and 84%
same,Population Fragmented Nuclei (%),[4],31% and 22%
same,Population Healthy Nuclei (%),[4],59% and 67%
same,Population Hoechst High Intensity Objects (%),[4],2% and 0%
same,Population Membrane Permeable-Phenotype (%),[4],3% and 4%
same,Population Mitochondria Different-Phenotype (%),[4],2% and 8%
same,Population Mitotic Cells (%),[4],17% and 15%
same,Population Normal (%),[4],97% and 100%
same,Population Pyknosed Nuclei (%),[4],8% and 9%
same,Population Tubulin-Different-Phenotype (%),[4],2% and 6%
same,Total Cell Count,[4],272 and 135
same,Population Apoptotic (%),[5],86% and 85%
same,Population Fragmented Nuclei (%),[5],17% and 20%
same,Population Healthy Nuclei (%),[5],75% and 68%
same,Population Hoechst High Intensity Objects (%),[5],2% and 3%
same,Population Membrane Permeable-Phenotype (%),[5],5% and 7%
same,Population Mitochondria Different-Phenotype (%),[5],3%
same,Population Mitotic Cells (%),[5],13% and 15%
same,Population Normal (%),[5],97% and 96%
same,Population Pyknosed Nuclei (%),[5],7% and 10%
same,Population Tubulin-Different-Phenotype (%),[5],2% and 3%
same,Total Cell Count,[5],397 and 201
same,Population Apoptotic (%),[6],83% and 87%
same,Population Fragmented Nuclei (%),[6],22% and 21%
same,Population Healthy Nuclei (%),[6],70% and 60%
same,Population Hoechst High Intensity Objects (%),[6],1% and 4%
same,Population Membrane Permeable-Phenotype (%),[6],6% and 4%
same,Population Mitochondria Different-Phenotype (%),[6],2% and 3%
same,Population Mitotic Cells (%),[6],16% and 12%
same,Population Normal (%),[6],98% and 95%
same,Population Pyknosed Nuclei (%),[6],7% and 17%
same,Population Tubulin-Different-Phenotype (%),[6],2% and 6%
same,Total Cell Count,[6],347 and 188
